Assay results pooled from the literature.
Each line is one published result; the experiments were not run side by side.
Cell line: COLO 205
Effect on: cell growth or viability

SMILES	method	tested at	time	quantity	value
COc1cc2ccc(=O)oc2cc1OC	MTT		24 h	IC50	> 100000 nM
CC(C)[C@H](N)c1nc2cc(-c3ccnc(F)c3)sc2c(=O)[nH]1	MTT			IC50	89.3 nM
COc1cc(Nc2nccc(-c3cnn4nc(OC)ccc34)n2)cc(C(F)(F)F)c1	ATP luminescence			IC50	510 nM
COc1ccc(C(=O)/C=C/c2cccc(Cl)c2)cc1S(N)(=O)=O	SRB	10 µM		inhibition	165%
Cc1cc(-c2cc3nc([C@@H](N)C(C)C)[nH]c(=O)c3s2)ccn1	MTT			IC50	1410 nM
COc1c2ccoc2c(OCC=C(C)C)c2oc(=O)ccc12	MTT		24 h	IC50	> 100000 nM
COc1cccc(Oc2ccccc2NC(=O)CNC(=O)c2cccc3ccccc23)c1	SRB		48 h	GI50	282 nM
CC(C)C[C@H](NC(=O)[C@H](Cc1ccccc1)NC(=O)c1cnccn1)B(O)O	ATP luminescence			IC50	22 nM
COc1ccc(C(=O)/C=C/c2ccccc2Br)cc1S(N)(=O)=O	SRB		48 h	GI50	2200 nM
CC(C)[C@H](N)c1nc2cc(-c3ccncc3F)sc2c(=O)[nH]1	MTT			IC50	24.8 nM
